Assay results from different studies.
Lines come from different studies, so protocols differ.
Target: Serine/threonine-protein kinase BRSK2 (BRSK2, Homo sapiens, UniProt Q8IWQ3)
Residues used in one study (Q8IWQ3 1-736): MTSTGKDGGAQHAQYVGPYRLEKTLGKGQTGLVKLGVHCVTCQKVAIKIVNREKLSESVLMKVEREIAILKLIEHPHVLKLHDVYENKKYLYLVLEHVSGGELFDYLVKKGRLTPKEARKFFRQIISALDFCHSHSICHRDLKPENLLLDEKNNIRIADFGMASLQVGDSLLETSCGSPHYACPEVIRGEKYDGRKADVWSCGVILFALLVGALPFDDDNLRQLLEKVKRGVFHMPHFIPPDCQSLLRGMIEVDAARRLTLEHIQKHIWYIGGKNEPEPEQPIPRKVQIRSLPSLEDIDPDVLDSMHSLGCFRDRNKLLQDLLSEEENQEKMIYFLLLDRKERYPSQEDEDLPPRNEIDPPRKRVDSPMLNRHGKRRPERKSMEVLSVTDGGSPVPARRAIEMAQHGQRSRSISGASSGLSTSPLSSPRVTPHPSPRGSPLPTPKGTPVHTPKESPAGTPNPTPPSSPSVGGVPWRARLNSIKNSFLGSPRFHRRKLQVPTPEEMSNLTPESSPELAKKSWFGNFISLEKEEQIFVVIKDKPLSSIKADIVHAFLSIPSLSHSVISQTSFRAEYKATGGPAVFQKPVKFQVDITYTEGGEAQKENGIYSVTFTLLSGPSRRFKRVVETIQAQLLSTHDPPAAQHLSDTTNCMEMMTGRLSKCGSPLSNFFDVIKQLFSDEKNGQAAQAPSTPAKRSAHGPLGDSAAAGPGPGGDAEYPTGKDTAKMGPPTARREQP

`Cn1cncc1[C@@](O)(COc1ccc(C#N)cc1-c1ccc(OC(F)(F)F)cc1)c1ccc(C#N)cc1` gave a remaining binding of 100% (cell-free assay, competition with immobilised ligand; 1 µM).
For `COc1ncccc1-c1cnn2ccc(N3CCN(C(=O)OC(C)C)CC3)nc12`, the remaining binding was 82% (binding, competition with immobilised ligand; 1 µM).
`CC(C)(C)c1cc(C=C(C#N)C#N)cc(Br)c1O` gave a remaining activity of 94.5% (enzyme activity, inhibitor; 0.5 µM).
For `COc1cc(Nc2ncc(F)c(Nc3ccc4c(n3)NC(=O)C(C)(C)O4)n2)cc(OC)c1OC`, the inhibition was 0% (binding, competition with immobilised ligand; 10 µM).
`N#CC1(c2ccccn2)CCN(Cc2cc(C(=O)O)c(=O)n3ccccc23)CC1` has a remaining binding of 100% (cell-free assay, competition with immobilised ligand; 1 µM).
`Cc1nn(C)cc1-c1nc2c(N3CCN(Cc4ccc(Cl)cc4)CC3)c(Cl)cnc2[nH]1` has a remaining binding of 100% (binding, competition with immobilised ligand; 1 µM).
The remaining signal of `O=c1[nH]c2ccccc2n1C1CCN(Cc2ccc(-c3[nH]c4cc5ncnc5cc4nc3-c3ccccc3)cc2)CC1` is reported as 106% (cell-free assay; 0.5 µM).
`Nc1ncc(-c2nc(N3CCOCC3)nc(N3CCOCC3)n2)c(C(F)F)n1` has a remaining binding of 92% (binding, competition with immobilised ligand; 10 µM).
